{"source": "ChEMBL document CHEMBL1155832", "about": "“Design, synthesis, and biological evaluation of antiviral agents targeting flavivirus envelope proteins” (J Med Chem, 2008)", "key": {"[1]": {"assay": "Therapeutic index, ratio of CC50 for BHK15 cells to EC50 IRES-luciferase tagged Yellow fever virus", "assay_type": "cell-based", "conditions": "hamster, read-out: Ratio CC50/EC50"}, "Yellow fever virus [2]": {"test_system": "Yellow fever virus", "assay": "Antiviral activity against IRES-luciferase tagged Yellow fever virus in BHK15 cells assessed as reduction of luciferase activity after 36 hrs", "assay_type": "functional, organism-based", "conditions": "BHK15, 36 h"}, "[3]": {"assay": "Cytotoxicity against BHK15 cells assessed as cell viability after 36 hrs by MTT assay", "assay_type": "cell-based, Mesocricetus auratus", "conditions": "hamster, bhk15, 36 h"}, "dengue virus type 2": {"test_system": "dengue virus type 2", "assay": "Antiviral activity against Dengue virus 2 16681 in BHK15 cells at 50 uM after 48 hrs by immunofluorescence assay", "assay_type": "functional", "conditions": "Dengue virus, 16681, BHK15, 48 h", "how_it_was_run": "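Den-2 strain 16681 added to BHK monolayers at MOI 0.025 for 1 h at room temperature, then washed with PBS. Overlaid with MEM + 2.5% FBS containing compound at 50 µM and kept at 34 °C for 48 h. Fixed cells were stained with anti-dengue capsid antibody (2 h), a TRITC secondary and DAPI. Infected versus total cells were counted in three random fields per well to give percent inhibition.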"}, "Yellow fever virus [4]": {"test_system": "Yellow fever virus", "assay": "Antiviral activity against IRES-luciferase tagged Yellow fever virus in BHK15 cells assessed as reduction of luciferase activity at 50 uM after 36 hrs", "assay_type": "functional", "conditions": "BHK15, 36 h", "how_it_was_run": "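Primary screen of the YFV-IRES-Luc (YFV 17D reporter) infection at MOI 0.1 in confluent BHK-15 cells. Compound was given at a single 50 µM concentration for ~36 h at 37 °C, 5% CO2. Percent inhibition came from lysate firefly luciferase luminescence versus DMSO-treated infected cells. Over 50% inhibition counted as active.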"}}}
{"smiles": "c1ccc(-c2cc(-c3ccccc3)[nH]n2)cc1", "values": [{"measurement": "selectivity ratio", "setting": "[1]", "value": 2.8}, {"measurement": "EC50", "setting": "Yellow fever virus [2]", "value": 44, "unit": "µM"}, {"measurement": "CC50", "setting": "[3]", "value": 123, "unit": "µM"}]}
{"smiles": "Nc1ccc(SCc2csc(-c3ccc(Cl)cc3)n2)cc1", "values": [{"measurement": "selectivity ratio", "setting": "[1]", "value": 5.2}, {"measurement": "EC50", "setting": "Yellow fever virus [2]", "value": 29, "unit": "µM"}, {"measurement": "CC50", "setting": "[3]", "value": 151, "unit": "µM"}]}
{"smiles": "Cc1nc(-n2nc(-c3ccccc3)cc2-c2ccccc2)sc1C(=O)OCC12CC3CC(CC(C3)C1)C2", "values": [{"measurement": "EC50", "setting": "Yellow fever virus [2]", "value": "> 50", "unit": "µM"}]}
{"smiles": "CC(=O)c1ccc(NC(=O)Nc2nc(C)c(C(=O)NCc3ccc(Cl)cc3Cl)s2)cc1", "values": [{"measurement": "EC50", "setting": "Yellow fever virus [2]", "value": "> 50", "unit": "µM"}]}
{"smiles": "Nc1ccccc1SCc1csc(-c2ccccc2Cl)n1", "values": [{"measurement": "selectivity ratio", "setting": "[1]", "value": 2.9}, {"measurement": "EC50", "setting": "Yellow fever virus [2]", "value": 46, "unit": "µM"}, {"measurement": "CC50", "setting": "[3]", "value": 133, "unit": "µM"}]}
{"smiles": "ClCc1csc(-c2ccc(Cl)cc2)n1", "values": [{"measurement": "EC50", "setting": "Yellow fever virus [2]", "value": "> 50", "unit": "µM"}]}
{"smiles": "CC(=O)c1ccc(CN(Cc2ccc(C(C)=O)cc2)c2nc(C)c(C(=O)NCc3ccc(Cl)cc3Cl)s2)cc1", "values": [{"measurement": "EC50", "setting": "Yellow fever virus [2]", "value": "> 50", "unit": "µM"}]}
{"smiles": "COC(=O)c1sc(NC(=O)Nc2ccc(/C(C)=N/NC(N)=O)cc2)nc1C", "values": [{"measurement": "EC50", "setting": "Yellow fever virus [2]", "value": "> 50", "unit": "µM"}]}
{"smiles": "Cc1nc(-n2nc(-c3ccccc3)cc2-c2ccccc2)sc1C(=O)O", "values": [{"measurement": "EC50", "setting": "Yellow fever virus [2]", "value": "> 50", "unit": "µM"}]}
{"smiles": "COC(=O)c1sc(-c2ccc(Cl)cc2)nc1C(Br)Br", "values": [{"measurement": "selectivity ratio", "setting": "[1]", "value": 170}, {"measurement": "inhibition at 50 µM", "setting": "dengue virus type 2", "value": 99, "unit": "%"}, {"measurement": "inhibition at 50 µM", "setting": "Yellow fever virus [4]", "value": 99, "unit": "%"}, {"measurement": "EC50", "setting": "Yellow fever virus [2]", "value": 0.9, "unit": "µM"}, {"measurement": "CC50", "setting": "[3]", "value": 153, "unit": "µM"}]}
{"smiles": "COC(=O)c1sc(-c2ccccc2)nc1C", "values": [{"measurement": "EC50", "setting": "Yellow fever virus [2]", "value": "> 50", "unit": "µM"}]}
{"smiles": "CCOC(=O)c1sc(-n2nc(-c3ccccc3)cc2-c2ccccc2)nc1C", "values": [{"measurement": "EC50", "setting": "Yellow fever virus [2]", "value": "> 50", "unit": "µM"}]}
{"smiles": "C/C(=N\\NC(=N)N)c1ccc(NC(=O)Nc2nc(C)c(C(=O)NCc3ccc(Cl)cc3Cl)s2)cc1", "values": [{"measurement": "selectivity ratio", "setting": "[1]", "value": 4.1}, {"measurement": "EC50", "setting": "Yellow fever virus [2]", "value": 37.6, "unit": "µM"}, {"measurement": "CC50", "setting": "[3]", "value": 154, "unit": "µM"}]}
{"smiles": "Clc1ccc(-c2nc(CSc3cccc(Cl)c3)cs2)cc1", "values": [{"measurement": "EC50", "setting": "Yellow fever virus [2]", "value": "> 50", "unit": "µM"}]}
{"smiles": "CC(=O)c1ccc(NC(=O)Nc2nc(C)c(C(=O)NCc3ccc(Cl)c(Cl)c3)s2)cc1", "values": [{"measurement": "selectivity ratio", "setting": "[1]", "value": 3.7}, {"measurement": "EC50", "setting": "Yellow fever virus [2]", "value": 37, "unit": "µM"}, {"measurement": "CC50", "setting": "[3]", "value": 138, "unit": "µM"}]}
{"smiles": "COC(=O)c1sc(N(Cc2ccc(C(C)=O)cc2)Cc2ccc(C(C)=O)cc2)nc1C", "values": [{"measurement": "selectivity ratio", "setting": "[1]", "value": 8}, {"measurement": "EC50", "setting": "Yellow fever virus [2]", "value": 25, "unit": "µM"}, {"measurement": "CC50", "setting": "[3]", "value": 200, "unit": "µM"}]}
{"smiles": "Nc1ccc(SCc2csc(-c3cccnc3)n2)cc1", "values": [{"measurement": "EC50", "setting": "Yellow fever virus [2]", "value": "> 50", "unit": "µM"}]}
{"smiles": "Nc1ccccc1SCc1csc(-c2ccc(Cl)cc2)n1", "values": [{"measurement": "selectivity ratio", "setting": "[1]", "value": 2}, {"measurement": "EC50", "setting": "Yellow fever virus [2]", "value": 31, "unit": "µM"}, {"measurement": "CC50", "setting": "[3]", "value": 61, "unit": "µM"}]}
{"smiles": "Cc1nc(-c2ccc(Cl)cc2)sc1C(=O)NCc1ccc(Cl)c(Cl)c1", "values": [{"measurement": "EC50", "setting": "Yellow fever virus [2]", "value": "> 50", "unit": "µM"}]}
{"smiles": "Cc1nc(-n2nc(-c3ccccc3)cc2-c2ccccc2)sc1C(=O)OCc1ccc(I)cc1", "values": [{"measurement": "EC50", "setting": "Yellow fever virus [2]", "value": "> 50", "unit": "µM"}]}
{"smiles": "C/C(=N\\NC(=N)N)c1ccc(NC(=O)Nc2ccc(/C(C)=N/NC(=N)N)cc2)cc1", "values": [{"measurement": "selectivity ratio", "setting": "[1]", "value": 30.6}, {"measurement": "EC50", "setting": "Yellow fever virus [2]", "value": 13, "unit": "µM"}, {"measurement": "CC50", "setting": "[3]", "value": 398, "unit": "µM"}]}
{"smiles": "CC(=O)c1ccc(NC(=O)Nc2nc(C)c(C(=O)O)s2)cc1", "values": [{"measurement": "EC50", "setting": "Yellow fever virus [2]", "value": "> 50", "unit": "µM"}]}
{"smiles": "COC(=O)c1sc(N(Cc2ccc(C(C)=O)cc2)C(C)=O)nc1C", "values": [{"measurement": "EC50", "setting": "Yellow fever virus [2]", "value": "> 50", "unit": "µM"}]}
{"smiles": "Nc1ccc(SCc2csc(-c3ccccc3Cl)n2)cc1", "values": [{"measurement": "selectivity ratio", "setting": "[1]", "value": 3.2}, {"measurement": "EC50", "setting": "Yellow fever virus [2]", "value": 40, "unit": "µM"}, {"measurement": "CC50", "setting": "[3]", "value": 131, "unit": "µM"}]}
{"smiles": "Cc1nc(-n2nc(-c3ccccc3)cc2-c2ccccc2)sc1C(=O)NCc1ccc(Cl)c(Cl)c1", "values": [{"measurement": "selectivity ratio", "setting": "[1]", "value": 37}, {"measurement": "EC50", "setting": "Yellow fever virus [2]", "value": 5, "unit": "µM"}, {"measurement": "CC50", "setting": "[3]", "value": 186, "unit": "µM"}]}
{"smiles": "COC(=O)c1sc(NC(=O)Nc2ccc(C(C)=O)cc2)nc1C", "values": [{"measurement": "selectivity ratio", "setting": "[1]", "value": 11.2}, {"measurement": "EC50", "setting": "Yellow fever virus [2]", "value": 13.9, "unit": "µM"}, {"measurement": "CC50", "setting": "[3]", "value": 155, "unit": "µM"}]}
{"smiles": "Nc1ccc(SCc2csc(-c3ccccc3)n2)cc1", "values": [{"measurement": "selectivity ratio", "setting": "[1]", "value": 4.2}, {"measurement": "EC50", "setting": "Yellow fever virus [2]", "value": 37, "unit": "µM"}, {"measurement": "CC50", "setting": "[3]", "value": 155, "unit": "µM"}]}
{"smiles": "Cc1nc(-n2nc(-c3ccccc3)cc2-c2ccccc2)sc1C(=O)Oc1ccc(I)cc1", "values": [{"measurement": "EC50", "setting": "Yellow fever virus [2]", "value": "> 50", "unit": "µM"}]}
{"smiles": "Cc1nc(-c2ccc(Cl)cc2)sc1C(=O)OCC12CC3CC(CC(C3)C1)C2", "values": [{"measurement": "EC50", "setting": "Yellow fever virus [2]", "value": "> 50", "unit": "µM"}]}
{"smiles": "Cc1nc(-n2nc(-c3ccccc3)cc2-c2ccccc2)sc1C(=O)/C=C/c1ccc(Cl)c(Cl)c1", "values": [{"measurement": "selectivity ratio", "setting": "[1]", "value": 1.37}, {"measurement": "EC50", "setting": "Yellow fever virus [2]", "value": 51, "unit": "µM"}, {"measurement": "CC50", "setting": "[3]", "value": 70, "unit": "µM"}]}
{"smiles": "Nc1ccccc1SCc1csc(-c2cccnc2)n1", "values": [{"measurement": "EC50", "setting": "Yellow fever virus [2]", "value": "> 50", "unit": "µM"}]}
{"smiles": "Cc1nc(-n2nc(-c3ccccc3)cc2-c2ccccc2)sc1C(=O)OC(C)C", "values": [{"measurement": "EC50", "setting": "Yellow fever virus [2]", "value": "> 50", "unit": "µM"}]}
{"smiles": "Nc1ccccc1SCc1csc(-c2ccccc2)n1", "values": [{"measurement": "selectivity ratio", "setting": "[1]", "value": 2.6}, {"measurement": "EC50", "setting": "Yellow fever virus [2]", "value": 46, "unit": "µM"}, {"measurement": "CC50", "setting": "[3]", "value": 119, "unit": "µM"}]}
{"smiles": "COC(=O)c1sc(NC(=O)Nc2ccc(/C(C)=N/NC(=N)N)cc2)nc1C", "values": [{"measurement": "EC50", "setting": "Yellow fever virus [2]", "value": "> 50", "unit": "µM"}]}
{"smiles": "C/C(=N\\NC(N)=O)c1ccc(NC(=O)Nc2nc(C)c(C(=O)NCc3ccc(Cl)cc3Cl)s2)cc1", "values": [{"measurement": "EC50", "setting": "Yellow fever virus [2]", "value": "> 50", "unit": "µM"}]}
{"smiles": "CCCCCCCCOC(=O)c1sc(-n2nc(-c3ccccc3)cc2-c2ccccc2)nc1C", "values": [{"measurement": "EC50", "setting": "Yellow fever virus [2]", "value": "> 50", "unit": "µM"}]}
{"smiles": "COC(=O)c1sc(-c2ccncc2)nc1C", "values": [{"measurement": "EC50", "setting": "Yellow fever virus [2]", "value": "> 50", "unit": "µM"}]}
{"smiles": "Cc1csc(-c2ccc(Cl)cc2)n1", "values": [{"measurement": "EC50", "setting": "Yellow fever virus [2]", "value": "> 50", "unit": "µM"}]}
{"smiles": "COC(=O)c1sc(-c2ccc(Cl)cc2)nc1C", "values": [{"measurement": "EC50", "setting": "Yellow fever virus [2]", "value": "> 50", "unit": "µM"}]}
